Results reported in PMC6300088 (Pharmaceutical Biology, 2018).
Values after ≈ are worked out from the molar mass of the structure shown. Read-outs that look alike come from different tables or passages of the source.

Legend:
[1] = tested on: MCF7MX (BCRP overexpressing human epithelial breast cancer cell line); conditions: read-out: IC50 against MCF7MX; ref Mirzaei et al. [2017]; cited from earlier work
[2] = tested on: L5178Y human ABCB1-transfected subline (MDR); assay: Cytotoxic effect; assay type: cell-based, mouse; conditions: 24 h; for IC50: L5178Y, read-out: CA on MDR cells (IC50); for CA on MDR cells (IC50): cytotoxic activity, MTT, mean ± SD, n = 3
[3] = tested on: L5178Y human ABCB1-transfected subline (MDR); assay: Antiproliferative effect; assay type: cell-based, mouse; conditions: 72 h, read-out: AA on MDR cells (IC50)
[4] = tested on: L5178Y mouse T-cell lymphoma cells: parent, PAR cells; assay: Antiproliferative effect; assay type: cell-based; conditions: 72 h, read-out: AA on PAR cells (IC50)
[5] = tested on: L5178Y mouse T-cell lymphoma cells: parent, PAR cells; assay: Cytotoxic effect; assay type: cell-based; conditions: 24 h; for IC50: Mus musculus, L5178Y, read-out: CA on PAR cells (IC50)
[6] = tested on: multidrug resistant mouse T-lymphoma cells overexpressing the ABCB1 transporter; assay: Checkerboard combination assay with doxorubicin; assay type: cell-based; conditions: MDR cells
How it was run: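 L5178Y mouse T-lymphoma cells transfected with human ABCB1 (MDR), 6 × 10^3 per well in McCoy's 5A. Checkerboard layout with doxorubicin diluted horizontally (final concentration stated as 17.242 μM) and test compound diluted vertically. Incubated 72 h at 37 °C in 5% CO2. MTT added (5 mg/mL stock) for 4 h at 37 °C, then 10% SDS in 0.01 M HCl overnight at 37 °C.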

ABCB1 (P-glycoprotein) = assay type: cell-based, human; conditions: for FL-1 (mean fluorescence intensity of the cells): MDR cells, rhodamine 123; for FAR (fluorescence activity ratio): rhodamine 123 retention
[7] = tested on: NIH/3T3 mouse embryonic fibroblast cell line; assay: Cytotoxic effect; assay type: cell-based; conditions: cytotoxic activity on normal murine fibroblasts, 24 h, MTT, mean ± SD, n = 3
[8] = tested on: HCT-15 (colon cancer) cells; conditions: HCT-15 cells; ref Kim et al. [2007]; cited from earlier work
HL-60/MX2 (MDR) = conditions: read-out: IC50 against HL-60/MX2; ref Kubrak et al. [2017]; cited from earlier work
[9] = tested on: CEM/C1 (lymphoblastic leukaemia); conditions: read-out: IC50 against CEM/C1; ref Kubrak et al. [2017]; cited from earlier work

For `COc1c2occc2cc2ccc(=O)oc12` [8-Methoxypsoralen], the IC50 [1] is listed as 0.0011 ± 0.00091 µM.
Compound `COc1cccc2c1C(=O)c1c(O)c3c(c(O)c1C2=O)C[C@@](O)(C(=O)CO)C[C@@H]3O[C@H]1C[C@H](N)[C@H](O)[C@H](C)O1` [Doxorubicin, doxorubicin, reference compound] has an IC50 [2] of 7.15 ± 0.358 µM, an IC50 [3] of 0.468 ± 0.065 µM and an IC50 [4] of 0.054 ± 0.005 µM. It also gave an IC50 [5] of 0.377 ± 0.02 µM.
For `CC1(C)O[C@@H]1COc1c2occc2cc2ccc(=O)oc12` [Heraclenin (8), heraclenin], the IC50 [2] was 83.9 ± 1.68 µM, the IC50 [3] was 46.5 ± 1.22 µM and the Interaction ([6]; listed as Heraclenin) was “Slight synergism”. For the same compound, the Interaction ([6]; listed as heraclenin (8)) was “slight synergistic effect”, the “FL-1 (mean fluorescence intensity of the cells)” value (ABCB1 (P-glycoprotein); 2 µM) was 0.942 and the “FAR (fluorescence activity ratio)” value (ABCB1 (P-glycoprotein); 2 µM) was 1.29. The “FL-1 (mean fluorescence intensity of the cells)” value (ABCB1 (P-glycoprotein); 20 µM) was 0.57, the “FAR (fluorescence activity ratio)” value (ABCB1 (P-glycoprotein); 20 µM) was 0.78 and the IC50 [4] was 32.7 ± 2.4 µM. The IC50 [5] was 65.8 ± 1 µM.
In the case of `CC(C)(O)[C@H](O)COc1c2occc2cc2ccc(=O)oc12` [Heraclenol (9), heraclenol], the IC50 [2] is reported as > 100 µM, the “CA on MDR cells (IC50)” value [2] is reported as “no toxic effects” and the IC50 [3] is reported as 46.6 ± 0.47 µM. For the same compound, the “FL-1 (mean fluorescence intensity of the cells)” value (ABCB1 (P-glycoprotein); 2 µM) was 0.995, the “FAR (fluorescence activity ratio)” value (ABCB1 (P-glycoprotein); 2 µM) was 1.37 and the “FAR (fluorescence activity ratio)” value (ABCB1 (P-glycoprotein); 20 µM) was 1.30. The IC50 [4] was 52.3 ± 2.12 µM, the IC50 [5] was > 100 µM and the “CA on PAR cells (IC50)” value ([5]; cytotoxic activity, MTT, mean ± SD, n = 3) was “no toxic effects”.
With `CC(C)=CCOc1c2occc2cc2ccc(=O)oc12` [Imperatorin (6), imperatorin] the IC50 [2] was > 100 µM, the “CA on MDR cells (IC50)” value [2] was “without any toxicity” and the IC50 [3] was 42.2 ± 0.88 µM. For the same compound, the “FL-1 (mean fluorescence intensity of the cells)” value (ABCB1 (P-glycoprotein); 2 µM) was 0.727, the “FAR (fluorescence activity ratio)” value (ABCB1 (P-glycoprotein); 2 µM) was 0.62 and the “FL-1 (mean fluorescence intensity of the cells)” value (ABCB1 (P-glycoprotein); 20 µM) was 0.783. The “FAR (fluorescence activity ratio)” value (ABCB1 (P-glycoprotein); 20 µM) was 0.66, the “CA on NIH/3T3 cells (IC50)” value [7] was “no toxic activity” and the IC50 [4] was 36.1 ± 0.91 µM. It also gave an IC50 [5] of 52.6 ± 4.19 µM.
With `CC1(C)O[C@H]1COc1c2ccoc2cc2oc(=O)ccc12` [Oxypeucedanin (3), oxypeucedanin] the IC50 [2] was 66.7 µM, the IC50 [3] was 28.9 ± 0.73 µM and the Interaction ([6]; listed as Oxypeucedanin) was “Slight synergism”. For the same compound, the Interaction ([6]; listed as oxypeucedanin (3)) was “slight synergistic effect”, the “ED50, cell proliferation” value [8] was 3.4 ± 0.3 µg/mL (≈ 11.9 µM) and the “FL-1 (mean fluorescence intensity of the cells)” value (ABCB1 (P-glycoprotein); 2 µM) was 0.9. For the same compound, the “FAR (fluorescence activity ratio)” value (ABCB1 (P-glycoprotein); 2 µM) was 0.76, the “FL-1 (mean fluorescence intensity of the cells)” value (ABCB1 (P-glycoprotein); 20 µM) was 2.62 and the “FAR (fluorescence activity ratio)” value (ABCB1 (P-glycoprotein); 20 µM) was 2.22. For the same compound, the “FAR (fluorescence activity ratio)” value (ABCB1 (P-glycoprotein); 20 µM, listed as oxypeucedanin (3)) was “moderate ABCB1 inhibiting effect”, the IC50 [4] was 26 ± 1.27 µM and the IC50 [5] was 40.3 ± 0.63 µM.
In the case of `COc1cc2c(cc1OC)CN(CCc1ccc(NC(=O)c3cc(OC)c(OC)cc3NC(=O)c3cnc4ccccc4c3)cc1)CC2` [Tariquidar, tariquidar, reference compound], the “FL-1 (mean fluorescence intensity of the cells)” value (ABCB1 (P-glycoprotein); 0.02 µM) is reported as 119, the “FAR (fluorescence activity ratio)” value (ABCB1 (P-glycoprotein); 0.02 µM) is reported as 100.68 and the “FAR (fluorescence activity ratio)” value (ABCB1 (P-glycoprotein); 0.02 µM, listed as tariquidar) is reported as 100.
In the case of `COc1c2ccoc2c(OC)c2oc(=O)ccc12` [isopimpinellin], the IC50 (HL-60/MX2 (MDR)) is listed as 26 ± 5.7 µM.
For `COc1c2ccoc2c(OCC=C(C)C)c2oc(=O)ccc12` [phellopterin], the IC50 [9] is given as 8 ± 4 µM.
